Sampled rows, rich in hits. Any-hit rate of the full collection: about 3.5%.
RGS4 act = RGS4 potentiators or activators, primary screen, cell-based, HEK293 M3R inducible RGS4, calcium flux; B-score at 10 µM; AID 463111, 2010; 0.92% of 310,000 active; carbachol calcium flux Fluo4; active compounds read low;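 active = B-score of the integrated calcium signal more than 4 SD below the library mean, with starting fluorescence not abnormally high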;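 note: negative B-score means reduced calcium response which marks RGS4 activation or potentiation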
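Reagent: ECmax carbachol challenge; Test system: M3R-expressing HEK293 line, RGS4 induced by doxycycline; Schedule: overnight RGS4 induction, 30 min dye load 37 °C, 20 min compound RT; Detection: calcium dye Fluo4 fluorescence; Read-out: Agonist-evoked peak-minus-minimum fluorescence over baseline, integrated ratio, B score.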
MrgX1 ag = agonists of human MrgX1 receptor, primary screen, HEK293 cells, Fluo-4 calcium flux; 0.44% of 310,000 active; Fluo-4 calcium fluorescence, agonist mode; active compounds read high; B-score at 10 µM; Mas-related G-protein coupled receptor member X1 (Homo sapiens), Q96LB2;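 active = calcium response B-score plate-corrected fluorescence ratio at least 3 library SD, with starting fluorescence B-score inside 5 SD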
Target sequence (Q96LB2 whole entry, looked up): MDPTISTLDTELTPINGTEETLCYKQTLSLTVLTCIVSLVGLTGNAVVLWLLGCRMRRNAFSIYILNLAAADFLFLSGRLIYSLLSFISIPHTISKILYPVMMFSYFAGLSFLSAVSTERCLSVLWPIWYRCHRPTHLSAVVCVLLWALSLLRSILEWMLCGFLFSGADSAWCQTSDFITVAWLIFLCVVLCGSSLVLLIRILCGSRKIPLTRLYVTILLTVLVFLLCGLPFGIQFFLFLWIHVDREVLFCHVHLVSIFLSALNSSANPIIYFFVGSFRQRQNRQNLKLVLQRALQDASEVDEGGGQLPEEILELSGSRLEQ
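Material – MrgX1-expressing HEK293 cells · Input – 15,000 cells seeded per well · Dosing – compound as first of three additions · Times – overnight seeding, then 1 h dark dye loading · Measured by – kinetic Fluo-4 NW fluorescence of intracellular calcium · Read-out – B-scored fluorescence response ratio · Benchmarks – positive and negative control wells on each plate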
MrgX1 antag = antagonists of human MrgX1 receptor, primary screen, HEK293 cells, Fluo-4 calcium flux | BAM8-22 antagonism; active compounds read low | AID 588676, 2011 | B-score at 10 µM | 1.3% of 310,000 active;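 active = calcium-response B-score plate-corrected more than 3 library SD below zero, starting fluorescence within 5 deviations, no agonist response on first addition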;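 note: peak minus trough fluorescence over baseline after final BAM8-22 challenge near maximal dose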
RGS4 inh = RGS4 inhibitors, primary screen, cell-based, HEK293 M3R inducible RGS4, calcium flux. B-score at 10 µM. Regulator of G-protein signaling 4 (Homo sapiens), P49798. Fluo-4 calcium flux; active compounds read high; triggered by carbachol at its EC20. 0.45% of 310,000 active;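 active = B-score, a plate-corrected calcium signal, over three deviations above library mean, with baseline fluorescence within five deviations of library mean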;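 note: RGS4 expression induced by doxycycline in cells with stable M3 receptor; B-score is computed from the integrated fluorescence ratio over baseline after carbachol; higher B-score means a larger calcium signal and so more RGS4 inhibition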
Target sequence (P49798 whole entry, looked up): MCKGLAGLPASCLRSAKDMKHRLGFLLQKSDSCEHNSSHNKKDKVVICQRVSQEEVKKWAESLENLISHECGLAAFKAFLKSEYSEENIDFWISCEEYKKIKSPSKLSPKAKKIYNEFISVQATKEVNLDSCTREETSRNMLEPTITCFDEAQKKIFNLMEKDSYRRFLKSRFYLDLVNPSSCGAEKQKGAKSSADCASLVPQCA
MrgX1 PAM = positive allosteric modulators of MrgX1, primary screen, HEK293 cells, Fluo-4 calcium flux; Mas-related G-protein coupled receptor member X1 (Homo sapiens), Q96LB2; FDSS; active compounds read high; B-score at 10 µM; 0.63% of 310,000 active;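 active = plate-corrected calcium response at least 3 library SD above typical, normal starting fluorescence, not activating the receptor alone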;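 note: compound read alongside a low EC10 to EC30 dose of BAM8-22 agonist; peak minus trough fluorescence over baseline measured at the second addition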
MrgX1 PAM conf = MrgX1 positive allosteric modulators, duplicate retest, confirmation, HEK293 cells, Fluo-4 calcium flux | shares compounds with MrgX1 PAM | Fluo-4 calcium fluorescence, FDSS | activation (ratio percentage), % at 10 µM | 13% of 1,200 active | AID 602413, 2012;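 active = ratio at least 3 SD above the weak peptide control, stable starting fluorescence, no direct agonism earlier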;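 note: compound followed by low BAM8-22 agonist challenge near EC20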
MrgX1 antag conf = MrgX1 receptor antagonists, duplicate retest, confirmation, HEK293 cells, Fluo-4 calcium flux | shares compounds with MrgX1 antag | BAM8-22 calcium flux; active compounds read low | remaining BAM8-22 calcium response % of control (active compounds read low), % at 10 µM | 19% of 2,300 active | AID 602420, 2012;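 active = remaining agonist calcium response no higher than 100% minus 3 SD of agonist-only control wells, with starting fluorescence near control levels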;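 note: agonist BAM8-22 given at a near maximal EC90 to ECmax level; peak minus minimum fluorescence divided by baseline after agonist addition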
HEK293 Ca flux = nonspecific calcium signal in parental HEK293, confirmation, counter-screen for MrgX1 antagonist project, parental HEK293 cells, Fluo-4 calcium flux | shares compounds with MrgX1 antag | Fluo-4 calcium fluorescence, FDSS | fluorescence ratio F(max-min)/F0 at 10 µM | 2% of 4,000 active | AID 624111, 2012;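 active = duplicate-averaged calcium fluorescence ratio at least three times the standard deviation of buffer wells, a nonspecific response in parental cells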
HEK293 Ca counter = calcium response in parental HEK293 cells, primary screen, counter-screen for MrgX1 allosteric activator project, cell-based, Fluo-4 calcium flux, duplicate; fluorescence ratio F(max-min)/F0 at 10 µM; Fluo-4 fluorescence ratio; active compounds read high; 0.4% of 4,000 active; AID 624114, 2012; shares compounds with MrgX1 antag;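 active = calcium fluorescence ratio, averaged over duplicates, at least 3 SD of the buffer-well ratio, meaning a nonspecific response in receptor-free cells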;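 note: untransfected parental HEK293 lacking MrgX1 used as counterscreen for MrgX1 allosteric activators; fluorescence change taken during the second addition on a kinetic imager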
HEK293 Ca cntr2 = calcium response in parental HEK293 cells, primary screen, counter-screen for MrgX1 agonist project, cell-based, Fluo-4 calcium flux, duplicate, agonist mode | shares compounds with MrgX1 antag | Fluo-4 calcium fluorescence (FDSS); active compounds read high | fluorescence ratio F(max-min)/F0 at 10 µM | 8.7% of 4,000 active;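 active = calcium fluorescence ratio at least three times the spread of buffer wells, meaning a non-specific response in parental cells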
Numbers without * were called inactive; i = inactive; · = not tested or not shown.

SMILES | RGS4 act | MrgX1 ag | MrgX1 antag | RGS4 inh | MrgX1 PAM | MrgX1 PAM conf | HEK293 Ca flux | HEK293 Ca counter | HEK293 Ca cntr2 | others
COc1ccc(Oc2ccccc2/C=N/O)cc1 | i | i | i | i | i | · | · | · | ·
Cc1cc(C(=O)CN2C(=O)NC3(CCC(C)CC3)C2=O)c(C)n1C (stereo unspecified) | i | i | i | i | 12* | i | i | i | i
CC1(C)Cc2ccccc2-c2nnc(SCC(=O)N3CCN(c4ccccc4)CC3)n21 | i | i | i | i | 10* | 9.3%* | i | i | i
O=C(Cn1cc([N+](=O)[O-])cn1)N1CCN(Cc2ccc3c(c2)OCO3)CC1 | i | i | i | i | i | · | · | · | ·
CCc1ccc(C(N)=S)cc1 | i | i | i | i | 9* | i | i | i | i
CC1(C)NC(=O)N(CCOCCOc2ccccc2-c2ccccc2)C1=O | i | i | i | i | i | · | · | · | ·
O=C(Nc1cccc(F)c1)OC(CN1CCCCC1)C(F)(F)F (stereo unspecified) | i | i | i | i | 7.2* | i | i | i | i
COC(=O)C1=C(C(=O)OC)[C@@H]2Nc3ccccc3[C@@]23C[C@@H](C(=O)OC)N(C(C)=O)C3=N1 | i | i | i | i | i | · | · | · | ·
COc1ccc(/C=N/Nc2nc(-c3cccc(S(=O)(=O)N4CCCC4)c3)cs2)cc1OC | i | i | i | i | i | · | · | · | ·
Cc1nn(C)c(C(=O)NC2C3CC4CC(C3)CC2C4)c1Cl (stereo unspecified) | i | i | i | i | 13* | i | i | i | i
O=S(=O)(Nc1nc2ccccc2s1)c1ccc(Cl)s1 | i | i | -5.3* | i | 9.1* | i | i | i | i | MrgX1 antag conf=i
CCCn1c(=O)c(C(=O)NCCc2ccccc2)c(O)c2ccccc21 | i | i | i | i | i | · | · | · | ·
CC(=O)Nc1ccc(S(=O)(=O)Nc2nc3ccccc3nc2Nc2ccc3ccccc3c2)cc1 | i | i | i | i | i | · | · | · | ·
CCOc1cc(/C=C2/C(=N)N3C(=NC2=O)SN=C3S(=O)(=O)CC)ccc1OC(=O)c1ccco1 | i | i | i | i | 35* | 24%* | i | i | i
CCOC(=O)c1c(C)nc2c(c1-c1ccc(Cl)cc1)C(=O)CC(C)(C)C2 | i | i | -4.8* | i | 8.6* | i | i | i | i | MrgX1 antag conf=i
O=C1NC(=Nc2ccccc2Cl)S/C1=C\c1cc([N+](=O)[O-])ccc1O | i | i | i | i | i | · | · | · | ·
CN(Cc1ccccc1)Cc1c[nH]c2ccccc12 | i | i | i | i | i | · | · | · | ·
CCc1ccc(OCC(=O)NC2CCCCC2)c(Br)c1 | i | i | i | i | 8.3* | i | i | i | i
